Assay outcomes (PubChem BioAssay)
XiGFP reactiv – activators of inactive X chromosome reactivation, primary screen, imaging, XiGFP fibroblasts, GFP high-content imaging, set 2; 360,000 compounds, 0.055% hits; activation, % at 7.58 µM; XiGFP mouse fibroblasts, % GFP-positive cells imaging, 3 d; cells co-treated with 5-aza-dC sensitizer; scaled so ellipticine positive control = 100%;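 active = mean normalized replicate activation at least 10% and every replicate at or above 10%; inconclusive = only one of the two criteria met; inactive = mean below 10% and not all replicates reach 10%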;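 note: 0% = median of on-plate neutral control wells and 100% = ellipticine 6 µM median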
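Material: XiGFP fibroblasts, SV40-immortalized. Buffer or medium: DMEM plus 5-aza-dC sensitizer. Compound: single concentration per compound, delivered by pin transfer. Times: 3 days compound exposure. Controls: ellipticine 6 µM.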
E-sel inducer – E-selectin induction in HUVECs, primary screen, imaging, HUVEC, immunofluorescence imaging, single point | P16581 | normalized: neutral wells 0, TNF-alpha wells 100 | 260,000 compounds, 0.37% hits | activation, % at 7.58 µM;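 active = mean E-selectin-positive cell signal at least 10% of the positive control, reached in at least 60% of replicates, without over 20% cell loss; inconclusive = no rule given, readout overlaps actives, possibly toxicity-flagged; inactive = the rest, including those meeting only one limit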
Target sequence (P16581 whole entry, looked up): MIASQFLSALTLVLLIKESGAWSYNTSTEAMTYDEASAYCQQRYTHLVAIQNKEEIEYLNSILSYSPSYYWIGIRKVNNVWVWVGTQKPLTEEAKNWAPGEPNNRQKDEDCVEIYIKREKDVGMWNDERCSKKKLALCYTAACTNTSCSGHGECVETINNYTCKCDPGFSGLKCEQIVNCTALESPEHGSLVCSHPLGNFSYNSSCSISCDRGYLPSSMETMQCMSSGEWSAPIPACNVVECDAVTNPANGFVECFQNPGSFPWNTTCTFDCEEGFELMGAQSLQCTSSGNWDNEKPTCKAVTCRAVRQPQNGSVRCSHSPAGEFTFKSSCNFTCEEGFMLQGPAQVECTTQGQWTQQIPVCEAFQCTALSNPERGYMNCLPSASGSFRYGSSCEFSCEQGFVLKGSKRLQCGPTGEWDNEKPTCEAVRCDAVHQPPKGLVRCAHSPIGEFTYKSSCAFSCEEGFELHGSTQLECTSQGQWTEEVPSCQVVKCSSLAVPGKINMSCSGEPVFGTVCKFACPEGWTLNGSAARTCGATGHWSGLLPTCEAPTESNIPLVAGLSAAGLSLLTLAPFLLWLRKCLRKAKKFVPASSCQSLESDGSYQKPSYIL
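Read-out: % PE-positive cells | Test system: HUVEC | Doses: One compound dose added by pin transfer | Buffer or medium: EGM-2 over gelatin coat | Signal: Immunofluorescence imaging | Benchmarks: TNF-alpha, DMSO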
DENV2 CPE – inhibitors of DENV2 cytopathic effect, primary screen, cell-based, plate reader, single concentration. DENV2-infected cells, cytopathic effect rescue. CPE inhibition, % at 9.99 µM. 350,000 compounds, 1.7% hits; in the data active = CPE inhibition above about 20%, passing the limit was not always enough; inconclusive = no clear call, values can overlap the other calls; tested in BHK-21 cells;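 note: 0% = median of neutral control wells and 100% = median of positive control wells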
S100A4 MyoIIA – inhibitors of S100A4-myosin IIA peptide binding, primary screen, biochemical, fluorescence polarization, TAMRA-MyoIIA peptide; Protein S100-A4 (Homo sapiens), P26447; inhibition, % at 10.7 µM; 360,000 compounds, 0.14% hits; AID 652163, 2013;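 active = mean inhibition of at least 70% across replicates, with every replicate also reaching that level; inconclusive = mean inhibition reaches 70% but some replicates fall short; inactive = mean inhibition below 70%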
Target sequence (P26447 whole entry, looked up): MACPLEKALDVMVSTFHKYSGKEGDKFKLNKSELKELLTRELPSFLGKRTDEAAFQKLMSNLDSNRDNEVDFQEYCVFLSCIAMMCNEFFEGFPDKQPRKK
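Test system: S100A4 monomer protein; Medium: HEPES pH 7.2 with CaCl2, KCl, NaCl, DTT, Triton; Probe or stimulus: TAMRA-labelled myosin IIA heavy-chain peptide probe, 5 nM; Doses: one dose per compound; Times: polarization read 5 min after assay mix addition, stable 5–60 min; Benchmarks: neutral control DMSO, positive control TFP.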
* hit, by the source's call; ! = not active in a repeat. Only some compounds are listed: those with a hit (about 2% of all), similar ones and a draw of the others.

c1cncc(-c2cn(C[C@H]3CC[C@H](Cn4cc(-c5cccnc5)nn4)O3)nn2)c1 was read as XiGFP reactiv -0.2, DENV2 CPE -1.0 and S100A4 MyoIIA -8.1.
`O=C(Nc1ccccc1F)N1CC(=O)N2[C@H](CO)[C@@H](c3ccc(C#Cc4ccc(F)cc4)cc3)[C@@H]2C1` gave XiGFP reactiv 0.4, E-sel inducer 0.1, DENV2 CPE 22.0* and S100A4 MyoIIA 1.0.
For CC(C)N1CCc2c(sc(NC(=O)c3cc4cc([N+](=O)[O-])ccc4s3)c2C(N)=O)C1 the results were XiGFP reactiv 64.6*, E-sel inducer -0.2, DENV2 CPE -0.7 and S100A4 MyoIIA 9.2.
C[C@@H]1CN([C@H](C)CO)C(=O)c2cccc(NC(=O)C3CCOCC3)c2O[C@@H]1CN(C)C was read as XiGFP reactiv 0.0, E-sel inducer -0.2, DENV2 CPE 10.3 and S100A4 MyoIIA -44.9.
`CN1C(=O)c2cc(NS(=O)(=O)c3cccc(F)c3)ccc2OC[C@@H]2O[C@@H](CC(=O)O)CC[C@H]21` gave XiGFP reactiv -0.1, E-sel inducer 0.0, DENV2 CPE -4.8 and S100A4 MyoIIA -6.8.
`COc1ccc(CC(=O)OCC(=O)NCCNC(=O)COC(=O)Cc2ccc(OC)cc2)cc1` gave XiGFP reactiv 0.0, E-sel inducer 0.4, DENV2 CPE 60.7* and S100A4 MyoIIA -8.7.
For O=S(=O)(Cc1ccccc1)N1CCN(Cc2c(F)cccc2Cl)CC1 the results were XiGFP reactiv -0.1, E-sel inducer 0.1, DENV2 CPE -3.5 and S100A4 MyoIIA 0.4.
CC(C)NC(=O)Nc1cccc2c1O[C@H](CN(C)C(=O)NC(C)C)[C@@H](C)CN([C@H](C)CO)C2=O was read as XiGFP reactiv 0.3, E-sel inducer 4.0, DENV2 CPE inconclusive and S100A4 MyoIIA 18.1.
`COCC(=O)N1CC2(CCN(Cc3ccccc3)CC2)c2c(n(C)c3cc(OC)ccc23)[C@@H]1CO` gave XiGFP reactiv 0.6, E-sel inducer -0.3, DENV2 CPE 6.5 and S100A4 MyoIIA -2.4.
For C1CCCCCC(=NNc2nn[nH]n2)CCCCC1 the results were XiGFP reactiv 0.1, E-sel inducer 67.3*, DENV2 CPE 3.1 and S100A4 MyoIIA 4.3.
`C[C@@H]1CN([C@@H](C)CO)C(=O)c2cccc(NC(=O)C3CC3)c2O[C@@H]1CN(C)CC1CCCCC1` gave XiGFP reactiv -1.2, E-sel inducer -0.1, DENV2 CPE -4.8 and S100A4 MyoIIA 9.3.
`Cc1nnc(SCC(=O)N2CCOCC2)c2ccccc12` gave E-sel inducer -0.1.
For N#Cc1ccc(-c2csc(NC3=NCCCCC3)n2)cc1 the results were XiGFP reactiv 0.0, E-sel inducer 44.2* and S100A4 MyoIIA 7.4.
CN1C(=O)c2cc(NS(=O)(=O)c3ccc(Cl)cc3)ccc2OC[C@@H]2O[C@@H](CC(=O)N3CCc4ccccc4C3)CC[C@@H]21 was read as XiGFP reactiv 0.1, E-sel inducer -0.1, DENV2 CPE 7.7 and S100A4 MyoIIA -14.8.
Screening CN(CC(=O)Nc1ccc(Cl)cc1)C(=O)CNC(=O)c1ccc2c(c1)OCO2 returned XiGFP reactiv 0.0, E-sel inducer -3.1, DENV2 CPE -11.1 and S100A4 MyoIIA 11.1.
For C[C@@H]1CCCCO[C@H](CN(C)S(=O)(=O)c2cccs2)[C@@H](C)CN([C@H](C)CO)C(=O)c2cc(NS(=O)(=O)c3cccs3)ccc2O1 the results were XiGFP reactiv 0.0, E-sel inducer 0.0, DENV2 CPE 59.4* and S100A4 MyoIIA 4.4.
For COc1ccc(NC(=O)Nc2ccc3c(c2)C(=O)N([C@H](C)CO)C[C@@H](C)[C@H](CN(C)C(=O)C2CCCCC2)OCCCC[C@H](C)O3)cc1 the results were XiGFP reactiv -0.1, E-sel inducer 0.4, DENV2 CPE 20.7* and S100A4 MyoIIA -2.9.
`O=S1(=O)CCO[C@H]2Cc3ccccc3[C@H]2N1Cc1ccc(Cl)cc1` gave XiGFP reactiv -0.2, E-sel inducer 0.4, DENV2 CPE 85.2* and S100A4 MyoIIA -0.8.
For COc1ccc(S(=O)(=O)N(C)C[C@H]2OCCCC[C@H](C)Oc3ccc(NS(=O)(=O)c4ccc(F)cc4)cc3C(=O)N([C@H](C)CO)C[C@@H]2C)cc1 the results were XiGFP reactiv 0.2, E-sel inducer -0.2, DENV2 CPE -0.7 and S100A4 MyoIIA -76.0.
`C/C=C/c1cnc2c(c1)C(=O)N([C@H](C)CO)C[C@H](C)[C@H](CN(C)S(=O)(=O)c1ccccc1)O2` gave XiGFP reactiv -0.7, E-sel inducer -0.1, DENV2 CPE 79.5* and S100A4 MyoIIA -3.9.
CC1CCCC(C)N1C(=O)CSc1ccc(-c2ccc3c(c2)OCCO3)nn1 (stereo not drawn) was read as XiGFP reactiv 0.1, DENV2 CPE -1.2 and S100A4 MyoIIA -8.0.
C[C@@H]1CN([C@@H](C)CO)C(=O)Cc2cc(NC(=O)Nc3ccc(C(F)(F)F)cc3)ccc2O[C@@H]1CN(C)Cc1ccc2c(c1)OCO2 was read as XiGFP reactiv -0.1, E-sel inducer 0.9, DENV2 CPE 0.6 and S100A4 MyoIIA 2.1.
Cc1ccccc1NC(=O)Cc1nc(COC(=O)COc2ccc(C(C)(C)C)cc2)cs1 was read as XiGFP reactiv -0.3, DENV2 CPE inconclusive and S100A4 MyoIIA -6.0.
Screening O=C(C[C@H]1C=C[C@H](NC(=O)c2ccc(F)cc2)[C@H](CO)O1)NCc1ccncn1 returned XiGFP reactiv -0.4, E-sel inducer 0.7, DENV2 CPE -2.2 and S100A4 MyoIIA 116.4*.
For COCCNC(=O)C1(C)CCN(C(=O)c2ccc3sccc3c2)C1 (stereo not drawn) the results were XiGFP reactiv 0.0, E-sel inducer 0.0, DENV2 CPE 53.7* and S100A4 MyoIIA -4.3.
N#CC(Cc1ccccc1OC(F)F)c1nc2ccccc2[nH]1 (stereo not drawn) was read as XiGFP reactiv 0.0, DENV2 CPE 24.6* and S100A4 MyoIIA 0.6.
For C[C@@H]1CN([C@@H](C)CO)C(=O)c2cccc(NS(=O)(=O)c3cccs3)c2O[C@@H]1CN(C)C(=O)Nc1cccc2ccccc12 the results were XiGFP reactiv -0.8, E-sel inducer 0.2, DENV2 CPE 43.0* and S100A4 MyoIIA 36.9.
Screening Cc1noc(C)c1S(=O)(=O)N(C)C[C@@H]1OCCCC[C@@H](C)Oc2ccc(NC(=O)Cc3ccccc3)cc2C(=O)N([C@H](C)CO)C[C@H]1C returned XiGFP reactiv 0.3, E-sel inducer -0.3, DENV2 CPE -6.5 and S100A4 MyoIIA 10.4.
`COc1ccc(NC(=O)Nc2ccc3c(c2)C(=O)N([C@@H](C)CO)C[C@H](C)[C@@H](CN(C)S(=O)(=O)c2ccccc2)OCCCC[C@@H](C)O3)cc1` gave XiGFP reactiv 0.3, DENV2 CPE 8.0 and S100A4 MyoIIA 7.7.
CCCC(=O)Nc1ccc2c(c1)C(=O)N(C)C[C@H](OC)[C@H](C)CN(Cc1ccccc1)[C@@H](C)CO2 was read as XiGFP reactiv 0.2, E-sel inducer -0.1, DENV2 CPE -2.3 and S100A4 MyoIIA 98.0*.
